Reference: ChEMBL document CHEMBL1926557 (Bioorg Med Chem, 2012)

Key:
[1] = Cytotoxicity against rat microglia cells after 90 mins by LDH release assay; assay type: cell-based; details: 1.5 h
Method in brief: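 Short-term viability of PMA (1 µM)-stimulated rat microglia measured by LDH release, given as percent of total LDH. Total LDH is released LDH plus the intracellular LDH from cells lysed with 0.1% Triton X-100. LDH50 is the concentration causing release of 50% of total LDH. Data from 3–4 experiments.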

[2] = Antineuroinflammatory activity in LPS-stimulated rat microglia cells assessed as inhibition of PMA-stimulated superoxide anion release preincubated for 15 mins measured 70 mins after PMA challenge; assay type: functional
Method in brief: (§1)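 Rat neonatal microglia (2 × 10^5 cells/well) primed with E. coli LPS 0.3 ng/mL for 17 h in DMEM + 10% FBS + penicillin/streptomycin at 35.9 °C, 5% CO2. Cells washed with warm HBSS, pre-exposed to compound (0.01–10 µM) or DMSO vehicle, then triggered with PMA 1 µM. Superoxide measured as superoxide dismutase-inhibitable reduction of ferricytochrome c. Triplicate wells, 2–4 experiments. IC50 derived.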

[3] = Antineuroinflammatory activity in LPS-stimulated rat microglia cells assessed as inhibition of PMA-stimulated TXB2 release preincubated for 15 mins measured 70 mins after PMA challenge; assay type: functional
Method in brief: as §1, with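 “TXB2 in supernatant quantified by EIA.” for “Superoxide measured as superoxide dismutase-inhibitable reduction of ferricytochrome c.”, “wells, 1 mL final volume,” for “wells,”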

[4] = Cytotoxicity against rat microglia cells assessed as cell viability after 18 hrs by WST-1 assay; assay type: cell-based
Method in brief: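 Rat neonatal microglia (10,000 cells/well) plated in LPS-free wells in FBS-free DMEM with penicillin/streptomycin. Compound (0.1–10 µM final) or DMSO vehicle added for 18 h at 36 °C, 5% CO2. WST-1 then added for 2 h, and formazan read at 450 nm against a 620 nm reference. Treated wells compared with vehicle, significance at p < 0.05.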

In the case of `[C-]#[N+][C@@]1(C)CC[C@H]2[C@H]3[C@@H](C(=C)CC[C@H]31)[C@H](CC(=C)C)C[C@@H]2C`, the IC50 [1] is reported as greater than 10 µM, the IC50 [2] is reported as greater than 10 µM and the IC50 ([3]; read-out: IC50) is reported as 1.72 µM. For the same compound, the Activity [4] was “Non-toxic”.
With `[C-]#[N+][C@@]12CCC(=C)[C@H]3[C@H](CC(C)(C)NC(=O)CN4CCC4=O)C[C@H](C)[C@@H](CC[C@@H]1C)[C@@H]32` [MONAMPHILECTINE A] the IC50 [1] was greater than 10 µM, the IC50 [2] was greater than 10 µM and the IC50 ([3]; read-out: IC50) was 4.69 µM. For the same compound, the Activity [4] was “Non-toxic”.
Work on `[C-]#[N+]C(C)(C)C[C@@H]1C[C@H](C)[C@H]2CC[C@](C)([N+]#[C-])[C@@H]3CCC(=C)[C@@H]1[C@H]23` yielded an IC50 [1] greater than 10 µM, an IC50 [2] greater than 10 µM and an IC50 ([3]; read-out: IC50) of 0.2 µM. For the same compound, the Activity [4] was “Non-toxic”.
In the case of `C=C1CC[C@@]2(NC=O)[C@H]3[C@H](CC[C@@H]2C)[C@@H](C)C[C@@H](CC(C)(C)NC=O)[C@H]13`, the IC50 [1] is reported as greater than 10 µM, the IC50 [2] is reported as greater than 10 µM and the IC50 ([3]; read-out: IC50) is reported as 3.14 µM. The Activity [4] was “Non-toxic”.
Work on `CC(C(=O)O)c1ccc(-c2ccccc2)c(F)c1` (stereo not given) [FLURBIPROFEN] yielded an IC50 ([3]; read-out: IC50(app)) of 0.1 µM.
`[C-]#[N+]C(C)(C)C[C@@H]1C[C@H](C)[C@H]2CC[C@H](C)[C@@]3([N+]#[C-])CCC(=O)[C@@H]1[C@H]23` gave an IC50 [1] greater than 10 µM, an IC50 [2] greater than 10 µM and an IC50 ([3]; read-out: IC50) of 1.43 µM. For the same compound, the Activity [4] was “Non-toxic”.
For `[C-]#[N+][C@@]12CCC(=C)[C@H]3[C@H](CC(C)(C)NC=O)C[C@H](C)[C@@H](CC[C@@H]1C)[C@@H]32`, the IC50 [1] was greater than 10 µM, the IC50 [2] was greater than 10 µM and the IC50 ([3]; read-out: IC50) was 1.48 µM. For the same compound, the Activity [4] was “Non-toxic”.
In the case of `[C-]#[N+]C(C)(C)C[C@@H]1C[C@H](C)[C@H]2CC[C@H](C)[C@@]3([N+]#[C-])CCC(=C)[C@@H]1[C@H]23` [DIISOCYANOAMPHILECTENE], the IC50 [1] is reported as greater than 10 µM, the IC50 [2] is reported as greater than 10 µM and the IC50 ([3]; read-out: IC50) is reported as 0.23 µM. The Activity [4] was “Non-toxic”.
In the case of `CC(=O)Oc1ccccc1C(=O)O` [ASPIRIN], the IC50 ([3]; read-out: IC50) is reported as 3.12 µM.
